In ChEMBL document CHEMBL1149077, “Synthesis and evaluation of a novel series of pseudo-cinnamic derivatives as antituberculosis agents” (2009):
Values after ≈ are worked out from the molar mass of the structure shown.

Test system: Mycobacterium tuberculosis
Test: Antitubercular activity against Mycobacterium tuberculosis H37Rv after 6 days by MTT reduction assay
Type: functional
Conditions: 144 h
Procedure, shortened: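 Strain H37Rv tested in 7H9 broth across serial twofold compound dilutions, bacilli added to each well. Incubated 6 days, then MTT (1 mg/mL) added for one further day. Formazan solubilized and absorbance read at 570 nm. MIC taken as lowest concentration inhibiting growth, with untreated bacilli serving as growth control.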

Compound	MIC [µg/mL]
COc1cc(/C=C/C(=O)SCCNC(C)=O)cc(OC)c1O	125 (≈ 384 µM)
CC(C)=CCOc1ccc(/C=C/C(=O)NCCc2c[nH]c3ccccc23)cc1	63 (≈ 168 µM)
COc1ccc(/C=C/C(=O)NCCc2c[nH]c3ccccc23)cc1	500 (≈ 1560 µM)
COc1ccc(/C=C/C(=O)SCCNC(C)=O)cc1	63 (≈ 226 µM)
O=C(/C=C/c1ccc(O)cc1)Sc1ccccc1	8 (≈ 31.2 µM)
COc1cc(/C=C/C(=O)SCCNC(C)=O)ccc1O	125 (≈ 423 µM)
COc1ccc(/C=C/C(=O)NCCNC(C)=O)cc1	> 500
CC(C)=CCOc1ccc(/C=C/C(=O)Nc2ccccn2)cc1	16 (≈ 51.9 µM)
CC(C)=CCC/C(C)=C/COc1ccc(/C=C/C(=O)NCCc2c[nH]c3ccccc23)cc1	32 (≈ 72.3 µM)
COc1cc(/C=C/C(=O)Sc2ccccc2)ccc1O	8 (≈ 27.9 µM)
CC(=O)NCCSC(=O)/C=C/c1ccc(OC/C=C(\C)CCC=C(C)C)cc1	0.6 (≈ 1.49 µM)
CC(=O)NCCNC(=O)/C=C/c1ccc(OCC=C(C)C)cc1	63 (≈ 199 µM)
COc1ccc(/C=C/C(=O)Nc2ccccn2)cc1	63 (≈ 248 µM)
CC(C)=CCC/C(C)=C/COc1ccc(/C=C/C(=O)Nc2ccccn2)cc1	1 (≈ 2.66 µM)
CC(=O)NCCSC(=O)/C=C/c1ccc(OC/C=C(/C)CC/C=C(/C)CCC=C(C)C)cc1	0.6 (≈ 1.28 µM)
COc1cc(/C=C/C(=O)NCCc2c[nH]c3ccccc23)ccc1O	8 (≈ 23.8 µM)
CC(=O)NCCSC(=O)/C=C/c1ccc(O)cc1	63 (≈ 237 µM)
CC(=O)NCCSC(=O)/C=C/c1ccc(OCC=C(C)C)cc1	32 (≈ 96 µM)
COc1ccc(/C=C/C(=O)Nc2ccccn2)cc1OC	125 (≈ 440 µM)
CC(=O)NCCNC(=O)/C=C/c1ccc(OC/C=C(\C)CCC=C(C)C)cc1	0.1 (≈ 0.26 µM)
